Measured values reported in PMC12120116 (Scientific Reports, 2025).
Several values for one entry are separate records, joined by “and”; a condition that tells them apart may be missing. Identical values can stand only once. Entries after “also recorded” stand apart in the source; their conditions may differ.

How the values were obtained:
A. franciscana larvae [1] = assay: Pathway enrichment analysis; assay type: in vivo, Artemia franciscana; conditions: sublethal concentrations (LC10 at 48 h)
A. franciscana larvae [2] = assay: Untargeted LC-MS/MS metabolomics of larvae at sublethal concentrations; assay type: in vivo, Artemia franciscana
rodent models = conditions: cited from earlier work
[3] = test system: Artemia franciscana larvae; assay: Teratogenic effect; assay type: in vivo; conditions: for Body length: mean ± SEM
In short: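 Larvae came from cysts hatched 24 h in aerated ASW (pH ≅ 8.5, 28 °C). Thirty larvae were incubated in 1 mL of test-compound dilution (from DMSO stock, 0.17% DMSO, sonicated) at 25–26.5 °C for 24 h and 48 h. Ten larvae per tube had eye-to-tail length measured from images. A linear mixed-effects model (experiment as random effect) compared each treatment with time-matched ASW + 0.17% DMSO vehicle, with Dunnett adjustment.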

[4] = rodent models; cited from earlier work
A. franciscana larvae [5] = assay: ChemRICH chemical similarity enrichment analysis of deregulated metabolites; assay type: in vivo, Artemia franciscana
Acute toxicity assay = assay type: in vivo, Artemia franciscana; conditions: Artemia franciscana, in vivo, pH 8.5
[6] = test system: Artemia franciscana larvae; assay: Acute toxicity assay; assay type: in vivo; conditions: for Mortality %: corrected, mean ± SEM; for LC1 (20% of the LC10): 20% of the LC10 at 24 h, sublethal concentration used for metabolomics; for LC10 (lethal concentration 10%): probit regression
MCF-7 cell line = conditions: cited from earlier work
A. salina = conditions: 2500 mg/L (15 mM); ref 10 (Lestari et al. 2017); cited from earlier work
[7] = LC1 and LC10, 24 and 48 h, vs vehicle control

CCCC(CCC)C(=O)Nc1ccccc1O [HO-AAVPA, N-(2-hydroxyphenyl)-2-propylpentanamide]
Major deregulated / most impacted metabolic pathways (A. franciscana larvae [1]): sphingolipid and glycerophospholipid metabolism; also recorded: glycerophospholipid and sphingolipid metabolism
Abundance of L-glutamine, L-asparagine, dihydrothymine and dihydrouracil (A. franciscana larvae [2]; [7]): did not produce any significant impact
Abundance of L-serine and isobutyryl-L-carnitine (A. franciscana larvae [2]; [7]): did not produce any significant impact
Oxysterols (3beta,7alpha-dihydroxy-5-cholestenoate, 3b-hydroxy-5-cholenoic acid, 7-ketodeoxycholic acid, 4alpha-carboxy-5alpha-cholesta-8-en-3beta-ol) (A. franciscana larvae [2]; LC10): increased
Abundance of some triacylglycerides (TG) (A. franciscana larvae [2]; both concentrations, only at 24 h): downregulated
Abundance of 7E,9E,11-Dodecatrienyl acetate (A. franciscana larvae [2]; most notable change, vs vehicle control): downregulation
Abundance of mintsulfide, 3beta,7alpha-Dihydroxy-5-cholestenoate and 4alpha-Carboxy-5alpha-cholesta-8-en-3beta-ol (A. franciscana larvae [2]; vs vehicle control): raised the abundance
Toxicity compared to VPA (rodent models): lower toxicity
Body length ([3]; 0.10 mM (23.53 mg/L), 24 h): 0.79 ± 0.011
Body length ([3]; 0.10 mM (23.53 mg/L), 48 h): 0.82 ± 0.014
Body length ([3]; 0.18 mM (42.36 mg/L), 24 h): 0.77 ± 0.007
Body length ([3]; 0.18 mM (42.36 mg/L), 48 h): 0.78 ± 0.015
Body length ([3]; 0.32 mM (75.31 mg/L), 24 h): 0.76 ± 0.01
Body length ([3]; 0.32 mM (75.31 mg/L), 48 h): 0.83 ± 0.011
Body length ([3]; 0.56 mM (131.78 mg/L), 24 h): 0.7 ± 0.014
Body length ([3]; 0.56 mM (131.78 mg/L), 48 h): 0.69 ± 0.022
Body length ([3]; 1.00 mM (235.33 mg/L), 24 h): 0.66 ± 0.018
Body length ([3]; 1.00 mM (235.33 mg/L), 48 h): 0.58 ± 0.018
Teratogenicity compared to VPA ([3]; larvae length as morphological indicator): lower teratogenicity; also recorded: lower teratogenic
Bioavailability compared to VPA [4]: higher bioavailability
Triacylglycerides cluster, abundance of metabolites (A. franciscana larvae [5]; LC1, 24 h): decreased
Triacylglycerides cluster, abundance of metabolites (A. franciscana larvae [5]; LC10, 24 h): increased
Glycerophosphocholines and glycerophosphoethanolamines clusters (A. franciscana larvae [5]; both concentrations, 48 h): mixed changes
Malonyl carnitine (A. franciscana larvae [5]; fatty acid esters, LC1 and LC10, 24 and 48 h): most sustained alterations
LC50 at 24 h (Acute toxicity assay): 450 µM and 106 µg/mL
LC50 at 48 h (Acute toxicity assay): 320 µM and 75.8 µg/mL
Mortality % ([6]; 0.18 mM (42.36 mg/L), 24 h): 1.03 ± 1.15%
Mortality % ([6]; 0.18 mM (42.36 mg/L), 48 h): 16.96 ± 6.69%
Mortality % ([6]; 0.32 mM (75.31 mg/L), 24 h): 10.41 ± 5.92%
Mortality % ([6]; 0.32 mM (75.31 mg/L), 48 h): 30.34 ± 15.25%
Mortality % ([6]; 0.56 mM (131.78 mg/L), 24 h): 60.16 ± 18.53 %
Mortality % ([6]; 0.56 mM (131.78 mg/L), 48 h): 77.3 ± 13.49 %
Mortality % ([6]; 1.00 mM (235.33 mg/L), 24 h): 97.81 ± 1.1 %
Mortality % ([6]; 1.00 mM (235.33 mg/L), 48 h): 100 ± 0 %
LC1 (20% of the LC10) [6]: 0.04 mM
LC10 (lethal concentration 10%) ([6]; 48 h): 0.13 mM and 29.49 mg/L
Toxicity compared to VPA ([6]; acute toxicity, 24 and 48 h): high toxicity; also recorded: higher toxic effects
IC50 (MCF-7 cell line): 0.476 mM

CCCC(CCC)C(=O)O [VPA, valproic acid]
Major deregulated / most impacted metabolic pathways (A. franciscana larvae [1]): alanine, aspartate, and glutamate metabolism
Lethality (A. salina): 100%
Body length ([3]; 3 mM (499 mg/L), 24 h): 0.78 ± 0.008
Body length ([3]; 3 mM (499 mg/L), 48 h): 0.8 ± 0.01
Body length ([3]; 5.4 mM (897 mg/L), 24 h): 0.74 ± 0.012
Body length ([3]; 5.4 mM (897 mg/L), 48 h): 0.77 ± 0.012
Body length ([3]; 9.6 mM (1595 mg/L), 24 h): 0.69 ± 0.011
Body length ([3]; 9.6 mM (1595 mg/L), 48 h): 0.68 ± 0.021
Body length ([3]; 16.8 mM (2792 mg/L), 24 h): 0.67 ± 0.009
Body length ([3]; 16.8 mM (2792 mg/L), 48 h): 0.66 ± 0.017
Body length ([3]; 30 mM (4986 mg/L), 24 h): 0.67 ± 0.008
Body length ([3]; 30 mM (4986 mg/L), 48 h): 0.64 ± 0.013
Body length ([3]; 54 mM (8974 mg/L), 24 h): 0.61 ± 0.015
Body length ([3]; 54 mM (8974 mg/L), 48 h): 0.57 ± 0.017
Body length ([3]; 96 mM (15,954 mg/L), 24 h): 0.56 ± 0.011
Body length ([3]; 96 mM (15,954 mg/L), 48 h): 0.54 ± 0.01
Body length ([3]; 168 mM (27,920 mg/L), 24 h): 0.52 ± 0.014
Body length ([3]; 168 mM (27,920 mg/L), 48 h): 0.5 ± 0.011
Ceramide and glycerophosphoinositol clusters, abundance of metabolites (A. franciscana larvae [5]; LC10, sustained up to 48 h): downregulates
Lipid abundance (glycerophospholipid subclasses, linoleic acid and derivatives) (A. franciscana larvae [5]; especially LC1, 48 h): increases
C2-C6 acylcarnitines (fatty acid esters cluster) (A. franciscana larvae [5]; lowest concentration (LC1)): positively impacts
Abundance of amino acids and their derivatives (A. franciscana larvae [5]; most metabolites of the cluster): upward trend
LC50 (Acute toxicity assay): > 1000 µg/mL
LC50 at 24 h (Acute toxicity assay): 41.1 mM
LC50 at 48 h (Acute toxicity assay): 18.7 mM
Mortality % ([6]; 3 mM (499 mg/L), 24 h): 1.19 ± 3.15%
Mortality % ([6]; 3 mM (499 mg/L), 48 h): 7.06 ± 3.61%
Mortality % ([6]; 5.4 mM (897 mg/L), 24 h): 1.83 ± 3.66%
Mortality % ([6]; 5.4 mM (897 mg/L), 48 h): 4.98 ± 4.86%
Mortality % ([6]; 9.6 mM (1595 mg/L), 24 h): 10.08 ± 8.85%
Mortality % ([6]; 9.6 mM (1595 mg/L), 48 h): 26.43 ± 8.52%
Mortality % ([6]; 16.8 mM (2792 mg/L), 24 h): 11.11 ± 11.85%
Mortality % ([6]; 16.8 mM (2792 mg/L), 48 h): 29.41 ± 11.96%
Mortality % ([6]; 30 mM (4986 mg/L), 24 h): 35.05 ± 12.82%
Mortality % ([6]; 30 mM (4986 mg/L), 48 h): 62.42 ± 14.69 %
Mortality % ([6]; 54 mM (8974 mg/L), 24 h): 37.32 ± 15.84 %
Mortality % ([6]; 54 mM (8974 mg/L), 48 h): 82.22 ± 9.04 %
Mortality % ([6]; 96 mM (15,954 mg/L), 24 h): 70.18 ± 14.77 %
Mortality % ([6]; 96 mM (15,954 mg/L), 48 h): 96.35 ± 2.13 %
Mortality % ([6]; 168 mM (27,920 mg/L), 24 h): 98.85 ± 1.15 %
Mortality % ([6]; 168 mM (27,920 mg/L), 48 h): 100 ± 0 %
LC1 (20% of the LC10) [6]: 1.79 mM
Concentration at which 100% lethality was achieved ([6]; 48 h): above 96 mM
LC10 (lethal concentration 10%) ([6]; 48 h): 4.71 mM and 783.1 mg/L
